Screening data deposited in PubChem by several laboratories.
An excerpt weighted towards active compounds, which were near 9.2% of everything screened.
Lung fibro prol: blocks proliferation of human lung fibroblasts | LL 47 human lung fibroblast viability, ATP luminescence; active compounds read low | viability, % at 10 µM | 85,000 tested, 1.1% active | AID 719;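 active means viability at or below 50% in the single dose screen; inactive means viability above 50%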;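 further: compound exposure lasted 72 h before the ATP readout; 100% = median luminescence of untreated cell-only wells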
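Material: human lung fibroblast line LL 47, low passage; Evaluation: viability percentage against median untreated-cell control; Buffer or medium: 15% FBS in IMEM; Incubation: 72 h compound exposure at 37 °C after overnight plating; Dosing: 0.1% DMSO in all compound wells; Measured by: CellTiter-Glo luminescence.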
H69AR inhibit: blocks growth of human H69AR lung tumor cells; H69AR lung tumor viability, ATP luminescence, 72 h; active compounds read low; viability, % at 10 µM; 85,000 tested, 6% active;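 active means viability at or below 40%; inactive means viability above 40%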;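 further: multidrug resistant small cell line overexpressing MRP-1 efflux transporter; 100% = mean luminescence of untreated control wells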
ERb coact inh: ER-beta (human) coactivator binding inhibition | Q92731 | TR-FRET ER-beta LBD / SRC1-Cy5 peptide binding; receptor agonist-loaded with 1 µM estradiol | 86,000 tested, 1.3% active | inhibition, % at 25.6 µM;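 active means compounds whose percent inhibition of the receptor-coactivator binding signal exceeds about 50% in the single-dose screen, limit read from the data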;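 further: 0% = receptor plus peptide wells without compound and 100% = peptide-only wells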
Target sequence (Q92731 whole entry, looked up, the tested form may be a part): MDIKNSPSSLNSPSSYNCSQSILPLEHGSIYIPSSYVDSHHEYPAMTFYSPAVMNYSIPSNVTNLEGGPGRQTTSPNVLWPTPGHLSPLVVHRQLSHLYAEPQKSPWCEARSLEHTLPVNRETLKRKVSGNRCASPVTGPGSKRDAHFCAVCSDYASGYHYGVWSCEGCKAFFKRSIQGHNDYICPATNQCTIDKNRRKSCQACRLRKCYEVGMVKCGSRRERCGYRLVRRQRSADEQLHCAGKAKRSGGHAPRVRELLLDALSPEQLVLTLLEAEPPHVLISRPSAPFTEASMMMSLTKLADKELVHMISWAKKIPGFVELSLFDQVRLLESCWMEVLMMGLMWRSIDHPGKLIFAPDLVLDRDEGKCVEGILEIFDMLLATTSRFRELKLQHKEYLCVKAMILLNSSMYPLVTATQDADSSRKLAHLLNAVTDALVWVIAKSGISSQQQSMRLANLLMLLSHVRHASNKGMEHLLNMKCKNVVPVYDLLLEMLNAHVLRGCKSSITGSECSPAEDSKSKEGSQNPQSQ
HUVEC inhibit: human endothelial cell proliferation inhibition | HUVEC proliferation, CellTiter-Glo luminescence, 72 h; active compounds read low | viability, % at 10 µM (by protocol) | 86,000 tested, 1.1% active | AID 648;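 active means viability at or below 30%; inactive means viability above 30%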;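 further: 100% = median luminescence of DMSO-only cell control wells on each plate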
ERa coact inh: blocks coactivator binding to human estrogen receptor alpha; AID 629; 86,000 tested, 1.7% active; P03372; inhibition, % at 25.6 µM; TR-FRET ER-alpha LBD / SRC-1 peptide, estradiol-bound; in the data active means inhibition above about 50%;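 further: 0% = receptor plus peptide control and 100% = peptide only without receptor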
ERa coact pot: enhances coactivator binding to human estrogen receptor alpha. P03372. TR-FRET ERalpha-LBD/SRC-Cy5 coactivator binding, 2 h; 100 = basal binding, no effect. coactivator binding (% of control), % at 25.6 µM. 86,000 tested, 1.3% active; in the data active means activity above about 200%;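 further: binding measured in presence of low estradiol as agonist stimulus; 0% = peptide alone without receptor and 100% = receptor with peptide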
* marks the source's active call; other numbers are inactive results; . = no result given; [ ] = another dose, or the depositor's remark.

SMILES	Lung fibro prol	H69AR inhibit	ERb coact inh	HUVEC inhibit	ERa coact inh	ERa coact pot
CCOc1ccc(Cl)cc1S(=O)(=O)n1nnc2ccccc21	97.9	67.2	20.0	66.7	40.9	83.5
CC(=O)C1=C(O)C=C(c2ccco2)CC1c1ccco1 (configuration not stated)	.	103.9	50.1*[fluorescence artefact?]	112.2	16.7	85.6
CCOC(=O)c1ccccc1NC(=O)c1cn(CC)c2nc(C)ccc2c1=O	93.5	103.6	11.6	105.3	7.4	122.2
Cn1c(SCC(=O)Nc2ccccc2F)nnc1-c1cc2ccccc2o1	97.1	105.7	5.7	92.6	-40.4	596.6*[fluorescence artefact?]
Cc1ccc(N2CC(C(=O)Nc3nccs3)CC2=O)cc1Cl (configuration not stated)	28.6*	86.8	-2.7	17.2*	-2.1	104.7
CCCc1ccc(Oc2cn[nH]c2-c2ccc(O)cc2O)cc1	90.9	29.5*	3.3	60.9	8.6	42.7
Cc1cccc2cc(C#N)c(N3CCN(C)CC3)nc12	103.4	80.9	6.7	73.4	1.8	113.2
COc1ccc2nc(C)c(C(=O)OCCN(C)C)cc2c1	100.0	103.6	4.2	88.5	3.9	108.8
Cc1c(Cl)cccc1N1CC(C(=O)Nc2nccs2)CC1=O (configuration not stated)	109.5	90.1	5.8	100.5	-8.1	110.7
Cc1cccc(-c2cc3nc4c(c(N5CCC6(CC5)OCCO6)n3n2)CCCC4)c1	87.5	30.8*	-1.9	83.9	-5.7	124.7
CSc1cccc(NC(=O)C2CCCN(S(=O)(=O)c3ccc(F)cc3)C2)c1 (configuration not stated)	99.8	21.5*	1.7	77.7	-6.1	107.1
O=C(NCc1ccccc1)c1ccc(S(=O)(=O)N2CCCc3ccccc32)cc1	92.6	61.0	-8.2	91.3	-13.2	108.0
CCOC(=O)/C=C(\C)Sc1cc(=O)oc2ccccc12	86.4	12.5*	4.8	49.2	-11.2	111.8
CCn1c(SCC(=O)N2c3ccccc3Sc3ccc(Cl)cc32)nc2c1c(=O)n(C)c(=O)n2C	87.3	80.7	-8.4	79.3	-8.1	99.5
O=c1[nH]c2cc3c(cc2cc1C(c1nnnn1C1CCCC1)N1CCSCC1)OCCO3 (configuration not stated)	80.5	6.4*	9.6	65.4	20.5	214.9*[fluorescence artefact?]
COc1ccc(C(C)=O)cc1COC(=O)c1ccc(OCc2c(C)noc2C)cc1	64.9	97.4	42.1	53.4	54.8*[fluorescence artefact?]	277.3*
COc1cccc(OCCOc2ccccc2OC(C)C)c1	91.3	99.6	-8.2	108.7	-7.7	105.4
C=C(C)COc1ccc(-c2n[nH]c(C)c2Oc2ccccc2OC)c(O)c1	86.6	7.2*	9.2	28.9*	-2.5	82.4
N#Cc1nc(-c2ccc(OCc3ccc(Cl)cc3)cc2)oc1N1CCC(C(N)=O)CC1	93.3	55.8	47.0	105.5	60.6*[fluorescence artefact?]	102.6
Cc1cc(C)c2[nH]c(=O)c(C(c3nnnn3Cc3ccc4c(c3)OCO4)N3CCCCC3)cc2c1 (configuration not stated)	100.1	76.0	-6.4	102.1	-6.8	100.1
CCOc1ccccc1C(=O)N(Cc1cccs1)C1CCS(=O)(=O)C1 (configuration not stated)	98.1	94.1	5.0	98.8	-8.4	198.9
CCOC(=O)C1=C(CSCc2ccccc2)NC(=O)NC1c1cc(C)ccc1C (configuration not stated)	97.7	31.6*	6.1	93.6	12.3	70.0
C=CCOC(=O)C1=C(C)Nc2nnnn2C1c1cccs1 (configuration not stated)	92.9	42.0	7.5	107.7	-9.8	129.7
COC(=O)C1=C(C)NC2=C(C(=O)CCC2)C1c1ccsc1 (configuration not stated)	107.4	79.4	-0.2	99.9	-9.5	121.8
CCc1nnc(NC(=O)CSc2nc(-c3ccc(OC)cc3)ns2)s1	97.3	54.6	-8.8	93.3	-1.8	144.8
SMILES	Lung fibro prol	H69AR inhibit	ERb coact inh	HUVEC inhibit	ERa coact inh	ERa coact pot
CC(NC(=O)Nc1nnc(C(F)(F)F)s1)(C(F)(F)F)C(F)(F)F	27.9*	6.2*	0.9	27.9*	-42.5	109.9
COc1ccccc1Nc1nc(N)nc(CN2CCC(Cc3ccccc3)CC2)n1	91.7	39.7*	0.5	71.7	-2.7	128.8
CCc1ccc(C2=CC(c3cc(Br)ccc3F)n3ncnc3N2)cc1 (configuration not stated)	58.5	17.9*	-7.0	57.6	-6.4	95.7
O=C(Cn1c(SCC(=O)N2CCc3ccccc32)nc2ccccc21)NC1CCCC1	102.7	28.6*	-14.8	76.3	-9.7	94.4
CCCCN(CCCC)c1cc(C)nc(-c2ccccc2O)n1	90.9	69.2	-6.6	129.8	-11.9	93.8
COc1cc(NC(=O)CSc2nnnn2-c2ccccc2)cc(OC)c1OC	97.0	79.0	9.4	78.9	10.7	229.2*[fluorescence artefact?]
CCOc1ccc(-c2nnc(-c3ccc(OC)cc3)o2)cc1	114.1	100.7	24.3	117.1	24.2	177.3
CCc1nccn1S(=O)(=O)c1ccc(Br)cc1Br	94.7	99.0	-2.5	81.2	-2.0	118.3
Cc1c(S(=O)(=O)N2CCOCC2)c(=O)n(C)c(=O)n1C	99.9	92.7	27.4	106.5	6.1	88.4
CCOC(=O)c1c(C(C)(C)C)oc2ccc(O)cc12	93.8	29.9*	-0.7	46.5	4.3	77.7
O=C(Nc1ccc(Cl)c(Cl)c1)C1CC(=O)N(c2ccc(Br)cc2)C1 (configuration not stated)	102.5	9.0*	32.0	53.6	33.8	97.5
O=C(NCc1ccccn1)C(C(=O)c1ccc(F)cc1)n1ccccc1=O (configuration not stated)	90.5	107.2	-2.3	93.4	5.1	105.7
Cc1ccc(S(=O)(=O)Cc2cccc(C(=O)N3CCOCC3)c2)cc1	100.2	106.7	-0.6	100.2	6.9	102.5
Cc1ccc2nc(NC(=O)CN(C)S(=O)(=O)c3cccc4nsnc34)sc2c1	25.2*	12.1*	-8.9	28.5*	-11.1	112.9
COCCCNC(=O)CCCn1c(=O)c2ccccc2n(CC(=O)Nc2c(C)cc(C)cc2C)c1=O	106.8	91.1	3.6	87.6	3.2	112.8
O=C(CSc1nccc(=O)[nH]1)Nc1ccc(S(=O)(=O)N2CCOCC2)cc1	100.6	86.3	45.6	109.6	28.7	123.3
COc1cccc(N2CCN(S(=O)(=O)c3ccc4nc(-c5ccccc5)[nH]c4c3)CC2)c1	96.6	12.9*	6.2	60.0	1.8	103.8
CCOc1ccc(CCNC(=O)c2cc3sccc3n2CC)cc1OCC	102.5	90.4	-0.9	104.8	-9.4	98.7
O=C1C(Cl)=C(N2CCOCC2)C(=O)N1c1cccc(Cl)c1	.	0.8*	3.3	102.2	-0.7	107.3
CCn1c(=O)c(=O)[nH]c2cc(C(=O)NC3CCCc4ccccc43)ccc21 (configuration not stated)	68.9	32.0*	9.2	66.1	7.7	96.8
CCCc1nnc2n1N=C(c1ccc(-c3cc(Cl)ccc3Cl)o1)CS2	94.0	69.5	45.1	87.9	72.8*	143.8
